# The entries come from a sample that favours hits as a whole.
# CHOP inh: blocks CHOP induction under ER stress | CHO-K1 CHOP-promoter luciferase, tunicamycin-induced, 15-18 h | inhibition, % at 10 µM | 220,000 tested, 3.8% active;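 active = compounds that reduced the stress-induced luciferase reporter signal by more than about 70% of percent inhibition, limit read from the data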;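 note: 0% = tunicamycin plus vehicle and 100% = wells without tunicamycin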
# A1 inh: inhibitors of the anti-apoptotic protein A1, read as caspase activation | 330,000 tested, 0.066% active | caspase activation, % (concentration not given with the values) | MEF A1-2A-BIM cells, Caspase-Glo 3/7 luminescence, 3 h; percent of clofoctol response, vehicle zero;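 active = over half of replicate activation scores above 10%, or exactly half above 10 with the replicate mean above 10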
# CHOP UPR activ: apoptotic UPR (CHOP) activation. CHO-CHOP luciferase reporter, luminescence; percent of tunicamycin response over DMSO baseline. activation, % at 10 µM. 330,000 tested, 0.34% active;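 active = at 10 µM dose, activation of 40% or more, normalized to positive control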;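 note: 100% = tunicamycin at 10 µg/mL and 0% = DMSO alone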
#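 Dosing – one dose, 10 µM in 0.5% DMSO · System – CHO-CHOP cells, stable luciferase reporter of PERK-eIF2a-CHOP signalling · Input – 500 cells/well · Control set – tunicamycin 10 µg/mL final as positive, DMSO-only wells as negative · Timing – 6 h compound treatment, 37 °C · Measure – % activation vs tunicamycin · Technique – luminescence read with Steady-Glo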
# UPR XBP1 act: activators of adaptive arm of unfolded protein response (XBP1). AID 463104. activation, % at 20 µM. CHO-XBP1 luciferase reporter, IRE1-XBP1 UPR activation, luminescence; percent of tunicamycin response, DMSO as zero. 330,000 tested, 0.33% active;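 active = versus positive control, 20 µM dose yields 30% or more activation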;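 note: 100% = tunicamycin at 10 µg/mL and 0% = DMSO only wells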
#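 Assay system: IRE1-XBP1 luciferase reporter CHO line. Input: 1000 cells/well. Buffer or medium: F12 with 10% serum. Doses: 20 µM, 1% DMSO. Times: overnight seeding at 37 °C, 6 h compound treatment at 37 °C. Technique: Steady-Glo luciferase glow luminescence, 10 min after reagent addition.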
# * hit, by the source's call; / = no result shown; ! = a repeat was not active.
SMILES,CHOP inh,A1 inh,CHOP UPR activ,UPR XBP1 act
COc1ccccc1CNC(=O)c1ccc2nc3[nH]c4ccccc4c3nc2c1,100*,0,12,8
COc1ccc(CNCCC(c2ccc(F)cc2)c2ccc(OC(C)C)cc2)cc1OC (stereo not given),82*,0,-1,-1
CC(Sc1ccc(Cl)cc1)C(=O)Nc1ccccc1-c1ccccc1 (stereo not given),93*,1,/,/
COc1ccccc1N(CC(=O)NC1CCCC1)C(=O)CCC(=O)Nc1ccccn1,/,0,1,-3
Cc1cc(C(=O)CN2C(=O)CN(C)C2=O)c(C)n1-c1cccc(S(=O)(=O)N2CCOCC2)c1,15,0,-1,1
O=C(NCCSCc1ccco1)Nc1cc(Cl)cc(Cl)c1,70*,0,3,-1
CCOc1cc(/C=C2/NC(=O)N(CC(=O)Nc3cccc(C)c3)C2=O)ccc1OCC(N)=O,15,0,0,-3
COC(=O)C1=C(C)N(c2ccc(Cl)cc2)/C(=C/c2cccs2)C1=O,-17,1,4,1
O=C(COc1cccc(Br)c1)N/N=C1\CCCc2ccccc21,75*,-1,1,-1
Cc1ccc(-n2nnnc2SCC(=O)Nc2ccc3c(c2)OCCO3)cc1C,35,-1,-1,0
Cc1nn(C)c(C)c1/C=N/NC(=O)C(C)(C)Oc1ccc(Cl)cc1,7,0,-1,-2
COc1ccccc1NC(=O)CCN1C(=O)c2ccccc2C1=O,/,1,1,1
CC(C)OCCCN1C(=O)c2[nH]nc(-c3ccccc3O)c2C1c1cccc(Cl)c1 (stereo not given),95*,0,-1,1
CCN(CC)c1ccc(/C=N/Nc2nc3ccccc3[nH]2)c(O)c1,83*,0,13,24
CN1CCN(CCCN2c3ccccc3Sc3ccc(C(F)(F)F)cc32)CC1,96*!,-1,-1,-1
Cc1cc(C(F)(F)F)n(-c2nc(C(=O)NN)cs2)n1,15,1,3,1
CCC(C)(CN(C)C)OC(=O)c1ccccc1 (stereo not given),/,0,0,-5
CC1CCCC(C)N1C(=O)/C=C/c1ccc(S(=O)(=O)N2CCOCC2)cc1 (stereo not given),/,/,-1,-3
Cc1noc(C)c1S(=O)(=O)N(CC(=O)Nc1ccc2c(c1)OCO2)c1ccc(C(C)C)cc1,81*,/,7,0
COc1ccc2[nH]c(=O)c(C(c3nnnn3C3CCCC3)N(C)C3CCCCC3)cc2c1 (stereo not given),75*,1,0,-1
CC(C)c1ccc(NC(=O)C(=O)C2C(=O)Nc3ccccc32)cc1 (stereo not given),74*,0,2,1
O=C(CN(c1ccc(Cl)cc1)S(=O)(=O)c1ccccc1)N/N=C/c1ccco1,27,1,0,-6
CCn1c(Cn2nnc(-c3ccccc3)n2)nnc1SCC(=O)Nc1ccccc1,88*,0,-3,-6
Cc1cccc(N2CCN(CC(=O)NCC3CCCCC3)CC2)c1C,76*,-1,0,-5
Cc1cc(C)nc(N/N=C/c2ccccc2OCc2ccc([N+](=O)[O-])cc2)n1,-4,-1,6,2
SMILES,CHOP inh,A1 inh,CHOP UPR activ,UPR XBP1 act
Cn1c(SCc2ccccc2Cl)nc(C(F)(F)F)cc1=O,74*,0,1,4
COc1ccc(C2=NS(=O)(=O)N(C)C(C(=O)Nc3ccc4c(c3)OCO4)=C2)cc1OC,/,-1,2,-1
COc1ccc(S(=O)(=O)N2c3ccc(F)cc3CCC2C)cc1 (stereo not given),/,1,-1,22
CC(=O)c1sc(NC(=O)c2cc3c(C)nn(-c4ccccc4)c3s2)nc1C,81*,-1,-1,-2
O=C1C2C(c3ccccc3)=NN(c3ccccc3)C2C(=O)N1c1ccccc1 (stereo not given),73*,0,0,0
CC(NS(=O)(=O)c1ccc2ccccc2c1)c1ccccn1 (stereo not given),/,-1,-1,-2
O=C(CSc1cc(Cl)ccc1Cl)NCC(=O)Nc1ccc(F)c(F)c1F,72*,0,2,-1
CC1CN(c2nc(-c3ccccc3)nc3ccccc23)CC(C)O1 (stereo not given),82*,0,-1,0
COc1cc(NC(=O)COC(=O)c2ccccc2SCC(=O)N2CCCC2)cc(OC)c1,/,-1,-1,-4
CCCn1nnnc1SCC(=O)Nc1sc(C)c(C)c1C#N,22,-1,-3,-2
COc1cccc(C(=O)/C=C/Nc2ccc(S(=O)(=O)Nc3nc(C)cc(C)n3)cc2)c1,11,-1,0,-6
C/C(=N\Nc1ccc(F)cc1F)c1ccc(Br)s1,71*,-1,0,1
NC(=NC(=O)c1ccc(OCC(F)(F)F)nc1)c1ccc(Cl)cc1,82*,0,-2,-2
CC(=O)Nc1ccc(NC(=O)C(C)OC(=O)C23CC4CC(CC(Cl)(C4)C2)C3)cc1 (stereo not given),/,0,-2,-2
Cc1cc(O)ccc1N/C=C(\C#N)c1nc2ccccc2o1,73*,0,4,13
CCOc1ccc(NC(=O)Nc2cc(OCC(F)(F)F)cc(OCC(F)(F)F)c2)cc1,73*,0,12,-1
COc1cccc(N=c2oc3c(C)ncc(CO)c3cc2C(=O)Nc2ccccc2OC)c1,10,/,/,/
CC(C)(C)c1ccc(NC(=O)Nc2ccc3ccccc3n2)cc1,85*,1,2,0
CSc1ccc(C2=CC(=O)C[C@H](c3ccc(Cl)cc3)C2)cc1,/,-1,2,1
COc1cccc(NC(=O)c2cc3ccccc3cc2OC)c1,/,0,7,4
N/C(Cc1ccc([N+](=O)[O-])cc1)=N\OC(=O)C(c1ccccc1)c1ccccc1,83*,1,3,0
CS(=O)(=O)c1ccc2nc(NC(=O)c3ccc(Cn4cc(Br)cn4)o3)sc2c1,/,1,1,-2
O=C(Nc1nnc(SCCC2OCCO2)s1)C1CC(=O)N(c2ccc(F)cc2)C1 (stereo not given),/,0,-1,0
CCCC(=O)Nc1ccc(C(=O)NNC(=S)NC(=O)c2ccc(Br)o2)cc1,35,1,-1,-3
CC1OC(O[C@H]2CC[C@]3(C)C4C=C[C@]56OC[C@@]7(CC[C@@H](C)[C@H](C)C75)[C@H](O)C[C@@]6(C)[C@]4(C)CC[C@H]3C2(C)C)C(OC2OC(CO)C(O)C(O)C2OC2OCC(O)C(O)C2O)C(O)C1O (stereo not given in full),100*,/,/,/
Cc1ccc(S(=O)(=O)N(CC(=O)Nc2ccc(Cl)c([N+](=O)[O-])c2)C2CCCCC2)cc1,73*,0,3,-2
COc1ccc(N2CCN(C(=O)c3ccc(C(C)(C)C)cc3)CC2)cc1,85*,0,0,0
Cn1c(SCC(=O)N2CCOCC2)nnc1-c1ccco1,/,0,0,-1
COC(=O)CCSc1cc(NCCOC(C)=O)c([N+](=O)[O-])c2nonc12,-11,0,-2,-2
Cc1nn(C(C)(C)C)c(OC(=O)c2ccc(Br)o2)c1Sc1ccccc1,67,0,8,2

# Screening data (PubChem BioAssay)
